Source: ChEMBL document CHEMBL1926577, “Novel 1,3,4-heterodiazole analogues: synthesis and in-vitro antitumor activity” (2012)

Tests used:
Format in all cases: functional
[1] = system: SF-295; test: Growth inhibition of human SF295 cells at 10 uM after 48 hrs by coulter counter method; conditions: SF-295, 48 h, read-out: GI
How it was run: (§1)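 NCI 60-cell-line panel, single dose. Compound dissolved first in DMSO, then diluted in phosphate-buffered saline so that every final dilution held under 1% DMSO. Duplicate wells received cells at 6 × 10⁴ cells/ml. Controls held PBS/DMSO at the same dilution. Plates were incubated 48 h at 37 °C under 5% CO₂. Cells were then diluted 10-fold in saline and counted on a Coulter counter, with counts corrected for the dilution. Results are given as percent growth inhibition.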

[2] = system: NCI-H322M; test: Growth inhibition of human NCI-H322M cells at 10 uM after 48 hrs by coulter counter method; conditions: read-out: GI; how it was run: as §1
[3] = system: PC-3; test: Growth inhibition of human PC3 cells at 10 uM after 48 hrs by coulter counter method; conditions: PC-3, 48 h, read-out: GI; how it was run: as §1
[4] = system: CCRF-CEM; test: Growth inhibition of human CCRF-CEM cells at 10 uM after 48 hrs by coulter counter method; conditions: read-out: GI; how it was run: as §1
[5] = system: HT-29; test: Growth inhibition of human HT-29 cells at 10 uM after 48 hrs by coulter counter method; conditions: HT-29, 48 h, read-out: GI; how it was run: as §1
[6] = system: HCT-116; test: Growth inhibition of human HCT116 cells at 10 uM after 48 hrs by coulter counter method; conditions: HCT-116, 48 h, read-out: GI; how it was run: as §1
[7] = system: SK-MEL-5; test: Growth inhibition of human SK-MEL-5 cells at 10 uM after 48 hrs by coulter counter method; conditions: SK-MEL-5, 48 h, read-out: GI; how it was run: as §1
[8] = system: HL-60(TB); test: Growth inhibition of human HL-60(TB) cells at 10 uM after 48 hrs by coulter counter method; conditions: HL-60, 48 h, read-out: GI
How it was run: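 Single-dose screen on the NCI 60-line panel (leukemia subpanel). Compound is dissolved in DMSO and diluted in PBS, with final DMSO below 1%. Duplicate wells hold 6 × 10⁴ cells/ml at 37 °C, 5% CO₂, for 48 h. Cells are counted by Coulter counter after 10-fold saline dilution. Read-out is percent growth versus PBS/DMSO controls, expressed as % growth inhibition.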

[9] = system: SK-MEL-2; test: Growth inhibition of human SK-MEL-2 cells at 10 uM after 48 hrs by coulter counter method; conditions: SK-MEL-2, 48 h, read-out: GI; how it was run: as §1
[10] = system: BT-549; test: Growth inhibition of human BT549 cells at 10 uM after 48 hrs by coulter counter method; conditions: BT-549, 48 h, read-out: GI; how it was run: as §1
[11] = system: A498; test: Growth inhibition of human A498 cells at 10 uM after 48 hrs by coulter counter method; conditions: A498, 48 h, read-out: GI; how it was run: as §1
[12] = system: SF-268; test: Growth inhibition of human SF268 cells at 10 uM after 48 hrs by coulter counter method; conditions: SF-268, 48 h, read-out: GI; how it was run: as §1
[13] = system: SK-MEL-28; test: Growth inhibition of human SK-MEL-28 cells at 10 uM after 48 hrs by coulter counter method; conditions: SK-MEL-28, 48 h, read-out: GI; how it was run: as §1
[14] = system: MCF7; test: Growth inhibition of human MCF7 cells at 10 uM after 48 hrs by coulter counter method; conditions: MCF7, 48 h, read-out: GI; how it was run: as §1
[15] = system: UACC-257; test: Growth inhibition of human UACC257 cells at 10 uM after 48 hrs by coulter counter method; conditions: UACC-257, 48 h, read-out: GI; how it was run: as §1
[16] = system: 786-0; test: Growth inhibition of human 786-0 cells at 10 uM after 48 hrs by coulter counter method; conditions: 786-0, 48 h, read-out: GI; how it was run: as §1
[17] = system: MDA-MB-435; test: Growth inhibition of human MDA-MB-435 cells at 10 uM after 48 hrs by coulter counter method; conditions: MDA-MB-435, 48 h, read-out: GI; how it was run: as §1
[18] = system: TK-10; test: Growth inhibition of human TK10 cells at 10 uM after 48 hrs by coulter counter method; conditions: TK-10, 48 h, read-out: GI; how it was run: as §1
[19] = system: M14; test: Growth inhibition of human M14 cells at 10 uM after 48 hrs by coulter counter method; conditions: M14, 48 h, read-out: GI; how it was run: as §1
[20] = system: ACHN; test: Growth inhibition of human ACHN cells at 10 uM after 48 hrs by coulter counter method; conditions: read-out: GI; how it was run: as §1
[21] = system: UACC-62; test: Growth inhibition of human UACC62 cells at 10 uM after 48 hrs by coulter counter method; conditions: UACC-62, 48 h, read-out: GI; how it was run: as §1
[22] = system: NCI/ADR-RES; test: Growth inhibition of human NCI/ADR-RES cells at 10 uM after 48 hrs by coulter counter method; conditions: read-out: GI; how it was run: as §1
[23] = system: SNB-19; test: Growth inhibition of human SNB19 cells at 10 uM after 48 hrs by coulter counter method; conditions: SNB-19, 48 h, read-out: GI; how it was run: as §1
[24] = system: KM12; test: Growth inhibition of human KM12 cells at 10 uM after 48 hrs by coulter counter method; conditions: KM12, 48 h, read-out: GI; how it was run: as §1
[25] = system: IGROV-1; test: Growth inhibition of human IGROV1 cells at 10 uM after 48 hrs by coulter counter method; conditions: IGROV-1, 48 h, read-out: GI; how it was run: as §1
[26] = system: EKVX; test: Growth inhibition of human EKVX cells at 10 uM after 48 hrs by coulter counter method; conditions: read-out: GI; how it was run: as §1
[27] = system: CAKI-1; test: Growth inhibition of human Caki1 cells at 10 uM after 48 hrs by coulter counter method; conditions: CAKI-1, 48 h, read-out: GI; how it was run: as §1
[28] = system: HCT-15; test: Growth inhibition of human HCT15 cells at 10 uM after 48 hrs by coulter counter method; conditions: HCT-15, 48 h, read-out: GI; how it was run: as §1
[29] = system: NCI-H226; test: Growth inhibition of human NCI-H226 cells at 10 uM after 48 hrs by coulter counter method; conditions: NCI-H226, 48 h, read-out: GI; how it was run: as §1
[30] = system: T47D; test: Growth inhibition of human T47D cells at 10 uM after 48 hrs by coulter counter method; conditions: read-out: GI; how it was run: as §1
[31] = system: Malme-3M; test: Growth inhibition of human MALME-3M cells at 10 uM after 48 hrs by coulter counter method; conditions: read-out: GI; how it was run: as §1
[32] = system: MDA-MB-468; test: Growth inhibition of human MDA-MB-468 cells at 10 uM after 48 hrs by coulter counter method; conditions: MDA-MB-468, 48 h, read-out: GI; how it was run: as §1
[33] = system: K562; test: Growth inhibition of human K562 cells at 10 uM after 48 hrs by coulter counter method; conditions: K562, 48 h, read-out: GI; how it was run: as §1
[34] = system: A549; test: Growth inhibition of human A549 cells at 10 uM after 48 hrs by coulter counter method; conditions: A549, 48 h, read-out: GI; how it was run: as §1
[35] = system: SN12C; test: Growth inhibition of human SN12C cells at 10 uM after 48 hrs by coulter counter method; conditions: read-out: GI; how it was run: as §1
[36] = system: NCI-H23; test: Growth inhibition of human NCI-H23 cells at 10 uM after 48 hrs by coulter counter method; conditions: NCI-H23, 48 h, read-out: GI; how it was run: as §1
[37] = system: SR; test: Growth inhibition of human SR cells at 10 uM after 48 hrs by coulter counter method; conditions: read-out: GI; how it was run: as §1
[38] = system: LOX IMVI; test: Growth inhibition of human LOXIMVI cells at 10 uM after 48 hrs by coulter counter method; conditions: read-out: GI; how it was run: as §1
[39] = system: NCI-H522; test: Growth inhibition of human NCI-H522 cells at 10 uM after 48 hrs by coulter counter method; conditions: NCI-H522, 48 h, read-out: GI; how it was run: as §1
[40] = system: U-251; test: Growth inhibition of human U251 cells at 10 uM after 48 hrs by coulter counter method; conditions: U-251, 48 h, read-out: GI; how it was run: as §1
[41] = system: RPMI-8226; test: Growth inhibition of human RPMI8226 cells at 10 uM after 48 hrs by coulter counter method; conditions: RPMI-8226, 48 h, read-out: GI; how it was run: as §1
[42] = system: SNB-75; test: Growth inhibition of human SNB75 cells at 10 uM after 48 hrs by coulter counter method; conditions: SNB-75, 48 h, read-out: GI; how it was run: as §1
[43] = system: OVCAR-8; test: Growth inhibition of human OVCAR8 cells at 10 uM after 48 hrs by coulter counter method; conditions: OVCAR-8, 48 h, read-out: GI; how it was run: as §1
[44] = system: MOLT-4; test: Growth inhibition of human MOLT4 cells at 10 uM after 48 hrs by coulter counter method; conditions: MOLT-4, 48 h, read-out: GI; how it was run: as §1
[45] = system: UO-31; test: Growth inhibition of human UO31 cells at 10 uM after 48 hrs by coulter counter method; conditions: UO-31, 48 h, read-out: GI; how it was run: as §1

Measured: inhibition of growth at 10 µM

O=C1N=C2OC(c3ccccc3)=NN2C1=O
12.5%: [2]
15.2%: [15]
< 10%: [1] | [3] | [4] | [5] | [6] | [7] | [8] | [9] | [10] | [11] | [12] | [13] | [14] | [16] | [17] | [18] | [19] | [20] | [21] | [22] | [23] | [24] | [25] | [26] | [27] | [28] | [29] | [30] | [31] | [32] | [33] | [34] | [35] | [36] | [37] | [38] | [39] | [40] | [41] | [42] | [43] | [44]
20.5%: [45]
